# Laboratory results taken from ChEMBL document CHEMBL2311341, “Design, synthesis and inhibitory activities of naringenin derivatives on human colon cancer cells” (Bioorg Med Chem Lett, 2013).
# Tests used:
# HCT-116 = assay: Cytotoxicity against human HCT116 cells after 7 days by crystal violet staining based clonogenic assay; assay type: functional, cell-based; details: HCT-116, 168 h
# Summary of the method: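 HCT116 cells in DMEM with 10% heat-inactivated FBS, seeded at 5 × 10³ cells/well in 24-well plates, untreated or exposed to four compound concentrations for 7 days. Colonies were fixed with 6% glutaraldehyde and stained with 0.1% crystal violet, and survival density was read by densitometry. IC50 came from curve fitting. The whole experiment was repeated independently three times.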
# [1] = biological target: Cyclin-dependent kinase 2/cyclin E1 (Homo sapiens) (UniProt P24864+P24941); assay: Inhibition of CDK2/cyclinE (unknown origin) using histone-H1 and [gamma-33P]ATP at 10 uM by scintillation counting; assay type: protein-complex assay
# Summary of the method: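 CDK2/cyclin E was run under a commercial kinase-profiling protocol in 8 mM MOPS pH 7.0 with 0.2 mM EDTA, 0.1 mg/ml histone H1, 10 mM magnesium acetate and 10 micromolar ATP including γ-³³P-ATP (500 cpm/pmol). Incorporation was measured by scintillation counting, with the no-inhibitor count set as 100% activity. Runs were done in triplicate.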
# [2] = system: Radical scavenging activity; assay: Antioxidant activity assessed as DPPH radical scavenging activity by spectrophotometry; assay type: functional; parameters: concentration or dose not given beside the values
Structure (SMILES),IC50 (HCT-116) [µM],inhibition [1] [%],Activity [2] [%]
O=C1CC(c2ccc(O)cc2)Oc2cc(O)cc(O)c21 (racemic),36.8,14.9,59.3
CCOC(=O)N/N=C1\CC(c2ccc(O)cc2)Oc2cc(O)cc(O)c21 (configuration not stated),4.35,62.3,70.6
Cc1ccccc1C(=O)Oc1cc(O)c2c(c1)OC(c1ccc(O)cc1)CC2=O (configuration not stated),6.03,48.9,14.2
CC(C)C(=O)Oc1cc(O)c2c(c1)OC(c1ccc(O)cc1)CC2=O (configuration not stated),15.9,42.1,15.4
O=C1O[C@H]([C@@H](O)CO)C(O)=C1O,–,–,89.1
O=C(Oc1cc(O)c2c(c1)OC(c1ccc(O)cc1)CC2=O)c1cccs1 (configuration not stated),1.2,83.6,11.2
C=CCOc1cc(O)c2c(c1)OC(c1ccc(O)cc1)CC2=O (configuration not stated),1.91,84,20.7
O=C(Oc1ccccc1)Oc1cc(O)c2c(c1)OC(c1ccc(O)cc1)CC2=O (configuration not stated),20,42,15.9
